Results from ChEMBL document CHEMBL1641503, “5-Non-amino aromatic substituted naphthalimides as potential antitumor agents: Synthesis via Suzuki reaction, antiproliferative activity, and DNA-binding behavior” (Bioorg Med Chem, 2011).
The source made the active and inactive calls. No cut-off for these calls is given here.

How the values were obtained:
HeLa = assay: Antiproliferative activity against human HeLa cells after 48 hrs by MTT assay; assay type: functional, cell-based
Outline: (§1)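 Cells seeded at 2.5 × 10⁴/well in 1640 complete medium, 37 °C, 5% CO₂, 24 h; compounds added at 100 to 0.01 µM for 48 h; D-Hank's buffer negative control. Cells washed twice with PBS, MTT (0.5 g/L in PBS, in complete medium) 4 h, DMSO to dissolve; absorbance at 492 nm (reference 630 nm). At least three experiments; mean percentage absorbance plotted against concentration.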

Calf thymus DNA [1] = assay: Binding affinity to calf thymus DNA by fluorescence assay; assay type: nucleic-acid assay; settings: Bos taurus
Outline: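 CT-DNA held at 50 µM with compound 1 to 25 µM in Tris–HCl (30 mM, pH 7.5); compound without DNA as control. Solutions ultrasonically shaken 1 day at 25 °C in the dark. Fluorescence read at 350 nm excitation. Scatchard binding constant K_b derived from quenching (F0 vs F1) via Scatchard plot.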

[2] = Antiproliferative activity against mouse P388D1 cells after 48 hrs by MTT assay; assay type: functional, cell-based; settings: P388D1, 48 h; outline: as §1
Calf thymus DNA [3] = assay: Binding affinity to calf thymus DNA assessed as increase of viscosity of DNA solution at 100 uM; assay type: nucleic-acid assay; settings: Bos taurus
Outline: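 Ubbelohde viscometry at 25 ± 0.1 °C. CT-DNA 100 µM in Tris–HCl (30 mM, pH 7.5), kept at 4 °C overnight, sonicated 10 min, filtered 0.45 µm. Flow time measured three times per sample and averaged, corrected for buffer. (η/η0)^1/3 plotted versus compound/DNA ratio.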

Calf thymus DNA [4] = assay: Binding affinity to calf thymus DNA at 10 uM by circular dichroism assay; assay type: nucleic-acid assay; settings: Bos taurus
Outline: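 CD spectra of CT-DNA (100 µM) with compound at 10 µM in Tris–HCl buffer (pH 7.0), 1-cm quartz cell, 200–600 nm; buffer spectrum subtracted.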

SMILES	IC50 (HeLa)	Kb (Calf thymus DNA [1])	IC50 [2]	Activity (Calf thymus DNA [3])	Activity (Calf thymus DNA [4])
Cc1ccc(-c2cc3c4c(cccc4c2)C(=O)N(CCN(C)C)C3=O)cc1	45.8 µM	10.8 ×10⁵ /M	2190 nM	–	–
CN(C)CCN1C(=O)c2cccc3cc(-c4ccc(F)cc4)cc(c23)C1=O	–	12.4 ×10⁵ /M	–	–	–
CN(C)CCN1C(=O)c2cccc3cc(N)cc(c23)C1=O [AMONAFIDE]	6.02 µM	1.05 ×10⁵ /M	680 nM	–	–
CN(C)CCN1C(=O)c2cccc3cc(-c4ccccc4)cc(c23)C1=O	5.7 µM	10.8 ×10⁵ /M	680 nM	Active	Active
CN(C)CCN1C(=O)c2cccc3cc(-c4ccc(F)c(F)c4)cc(c23)C1=O	5.3 µM	12.8 ×10⁵ /M	980 nM	–	–
CN(C)CCN1C(=O)c2cccc3cc(-c4cccc([N+](=O)[O-])c4)cc(c23)C1=O	4.7 µM	14.8 ×10⁵ /M	380 nM	–	–
CN(C)CCN1C(=O)c2cccc3cc(-c4ccc(C(F)(F)F)cc4)cc(c23)C1=O	–	11.8 ×10⁵ /M	–	–	–
CN(C)CCN1C(=O)c2cccc3cc(-c4cccs4)cc(c23)C1=O	3.1 µM	13.2 ×10⁵ /M	680 nM	Active	Active
